Measurements reported in ChEMBL document CHEMBL1139450, “Synthesis of a novel nitroimidazole-spermidine derivative as a tumor-targeted hypoxia-selective cytotoxin” (2004).

Legend:
[1] = Ratio of CT50 in aerobic condition to CT50 in hypoxic condition when V79 cells were exposed to 4 uM spermidine (CT50A/CT50H); format: functional
Summary of the method: (§1)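 Ratio of aerobic to hypoxic CT50 (CT50A/CT50H, air vs N2) from clonogenic assays in suspended V79 cells; each CT50 is the mean of 4 determinations. Where used, DFMO pretreatment was given to monolayers in air for 48 h. Spermidine was co-administered with the drug under the same conditions.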

V79 [2] = assay: Cytotoxicity of compound was assessed against suspended V79 cells exposed to 4 uM spermidine under hypoxic conditions in clonogenic assay; format: functional, Cricetulus griseus
Summary of the method: (§2)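 Clonogenic assay in suspended V79 Chinese hamster lung fibroblasts exposed to drug in air (A) or N2 (H). CT50 is the drug concentration (mM) that cuts clonogenicity to 50% of matched controls; mean ± SEM of 4 determinations. Where used, DFMO was given to exponentially growing monolayers in air for 48 h beforehand. Spermidine was added alongside the drug under the same conditions. Student's t-test was run against matched controls.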

V79 [3] = assay: Cytotoxicity of compound was assessed against suspended V79 cells exposed to 0.1 mM DFMO and 4 uM spermidine under hypoxic conditions in clonogenic assay; format: functional, Cricetulus griseus; summary of the method: as §2
V79 [4] = assay: Cytotoxicity of compound was assessed against suspended V79 cells exposed to 1 mM DFMO for 48 hr under hypoxic conditions in clonogenic assay; format: functional, Cricetulus griseus; summary of the method: as §2
[5] = Ratio of CT50 in aerobic condition to CT50 in hypoxic condition when V79 cells were exposed to 4 uM spermidine and 0.1 mM DFMO (CT50A/CT50H); format: functional; summary of the method: as §1
V79 [6] = assay: Cytotoxicity of compound was assessed against suspended V79 cells exposed to 0.1 mM DFMO and 4 uM spermidine under aerobic conditions in clonogenic assay; format: functional, Cricetulus griseus; summary of the method: as §2
[7] = Ratio of CT50 in aerobic condition to CT50 in hypoxic condition (CT50A/CT50H); format: functional; summary of the method: as §1
V79 [8] = assay: Cytotoxicity of compound was assessed against suspended V79 cells under aerobic conditions in clonogenic assay; format: functional, Cricetulus griseus; summary of the method: as §2
V79 [9] = assay: Cytotoxicity of compound was assessed against suspended V79 cells exposed to 1 mM DFMO for 48 hr under aerobic conditions in clonogenic assay; format: functional, Cricetulus griseus; summary of the method: as §2
V79 [10] = assay: Cytotoxicity of compound was assessed against suspended V79 cells under hypoxic conditions in clonogenic assay; format: functional, Cricetulus griseus; summary of the method: as §2
[11] = Ratio of CT50 in aerobic condition to CT50 in hypoxic condition when V79 cells were exposed to 1 mM DFMO (CT50A/CT50H); format: functional; summary of the method: as §1
V79 [12] = assay: Cytotoxicity of compound was assessed against suspended V79 cells exposed to 1 mM DFMO and 0.5 mM spermidine under aerobic conditions in clonogenic assay; format: functional, Cricetulus griseus; summary of the method: as §2
V79 [13] = assay: Cytotoxicity of compound was assessed against suspended V79 cells treated with 4 uM spermidine under aerobic conditions in clonogenic assay; format: functional, Cricetulus griseus; summary of the method: as §2

`Cl.Cl.Cl.NCCCCN(CCCN)CC(O)Cn1ccnc1[N+](=O)[O-]` (stereo not drawn) gave a Ratio [1] of 2.3, a CT50 (V79 [2]) of 1.15 mM and a CT50 (V79 [3]) of 0.88 mM. The CT50 (V79 [4]) was 0.74 mM, the Ratio [5] was 1.3 and the CT50 (V79 [6]) was 1.15 mM. It also gave a Ratio [7] of 2, a CT50 (V79 [8]) of 2.6 mM and a CT50 (V79 [9]) of 1.63 mM. The CT50 (V79 [10]) was 1.28 mM, the Ratio [11] was 2.2 and the CT50 (V79 [12]) was 0.63 mM. It also gave a CT50 (V79 [13]) of 2.64 mM.
